# Results reported in ChEMBL document CHEMBL1152423, “Development of N-[11C]methylamino 4-hydroxy-2(1H)-quinolone derivatives as PET radioligands for the glycine-binding site of NMDA receptors” (Bioorg Med Chem, 2009).
# The source made the active and inactive calls. No cut-off for these calls is given here.
# Columns and labels:
# Glutamate NMDA receptor [1] = test: Displacement of [3H]MDL-105519 from glycine binding site of NMDA receptor in rat cortical membrane by liquid scintillation counting; format: cell membranes
# How it was run: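 Washed rat cortical membranes in 50 mM Tris–HCl (pH 8.0) were incubated 45 min at 4 °C with [3H]MDL-105,519 (2 nM) plus buffer or displacer. Nonspecific binding was defined with excess unlabeled glycine. Samples were filtered on GF/B, washed three times with ice-cold buffer, and counted by liquid scintillation. Ki came from three determinations, each in triplicate.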
# [2] = n-Octanol-sodium phosphate buffer partition coefficient, log D at pH 7.4 after 15 mins by shake-flask method; format: physicochemical
# How it was run: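 Compound (1–2 mg) was shaken 15 min at ambient temperature in n-octanol and 10 mM phosphate buffer (pH 7.4). The mixture was centrifuged at 2500 rpm for 5 min, and both layers were analysed by HPLC (n=3).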
# [3] = Plasma protein binding in rat at 0.67 to 0.89 […] after 30 mins by ultrafiltration; format: ADME, cell-free; settings: read-out: PPB (converted)
# How it was run: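 Rat serum was diluted 10-fold in 66 mM phosphate buffer (pH 7.4) containing [11C]radioligand (0.67–0.89 MBq) and incubated 30 min at 30 °C. It was then ultrafiltered by centrifugation at 2000 rpm for 15 min. Radioactivity in whole plasma and in filtrate was counted to give % bound (mean, n=3).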
# Blood [4] = test: Biodistribution in ddY mouse blood assessed per gram of tissue at 7.4 MBq, iv after 1 min by gamma counting; format: ADME, organism-based; settings: in vivo
# How it was run: (§1)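 ddY mice (35–45 g) received about 7.4 MBq of [11C]radioligand in 0.2 ml into the tail vein and were decapitated at 1 or 30 min. Blood, cerebrum and cerebellum were gamma-counted with decay correction and expressed as % injected dose/g; tissue/blood ratios were derived. n=3 or 5.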
# [5] = Biodistribution in ddY mouse cerebrum assessed per gram of tissue at 7.4 MBq, iv after 1 min by gamma counting; format: ADME, organism-based; settings: in vivo; how it was run: as §1
# Cerebellum [6] = test: Biodistribution in ddY mouse cerebellum assessed per gram of tissue at 7.4 MBq, iv after 1 min by gamma counting; format: ADME, organism-based; settings: in vivo; how it was run: as §1
# Blood [7] = test: Biodistribution in ddY mouse blood assessed per gram of tissue at 7.4 MBq, iv after 30 mins by gamma counting; format: ADME, organism-based; settings: in vivo, 0.5 h; how it was run: as §1
# [8] = Biodistribution in ddY mouse cerebrum assessed per gram of tissue at 7.4 MBq, iv after 30 mins by gamma counting; format: ADME, organism-based; settings: in vivo, 0.5 h; how it was run: as §1
# Cerebellum [9] = test: Biodistribution in ddY mouse cerebellum assessed per gram of tissue at 7.4 MBq, iv after 30 mins by gamma counting; format: ADME, organism-based; settings: in vivo, 0.5 h; how it was run: as §1
# [10] = Ratio of drug level in cerebrum to blood of ddY mouse at 7.4 MBq, iv after 1 min; format: ADME, organism-based; how it was run: as §1
# [11] = Ratio of drug level in cerebellum to blood of ddY mouse at 7.4 MBq, iv after 1 min; format: ADME, organism-based; how it was run: as §1
# [12] = Ratio of drug level in cerebrum to blood of ddY mouse at 7.4 MBq, iv after 30 mins; format: ADME, organism-based; how it was run: as §1
# [13] = Ratio of drug level in cerebellum to blood of ddY mouse at 7.4 MBq, iv after 30 mins; format: ADME, organism-based; how it was run: as §1
# [14] = Metabolic stability in ddY mouse brain at 7.4 MBq, iv after 30 mins by radio-TLC analysis; format: ADME, organism-based; settings: 40 MBq, in the assay text read “40 MBq” for “7.4 MBq”, read-out: Activity
# How it was run: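 Mice received [11C]radioligand (40 MBq) iv and were killed at 30 min. Whole brain was homogenized in ice-cold MeOH and centrifuged at 10,000 rpm for 1 min at 4 °C. Extracts were analysed by radio-TLC using CHCl3/CH3CN 3:1, CHCl3/MeOH 9:1, or CH3CN as mobile phase; intact parent fraction was recorded.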
# [15] = Metabolic stability in ddY mouse blood at 7.4 MBq, iv after 30 mins by radio-TLC analysis; format: ADME, organism-based; settings: 40 MBq, in the assay text read “40 MBq” for “7.4 MBq”, read-out: Activity
# Blood [16] = test: Biodistribution in ddY mouse blood assessed per gram of tissue at 40 MBq, iv after 30 mins by gamma counting in presence of 5-ethyl-7-chloro-4-hydroxy-3-(3-[11C]methylaminophenyl)-2(1H)-quinolone; format: ADME, organism-based; settings: in vivo, 0.5 h
# How it was run: (§2)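 Blocking study: [11C]radioligand was mixed with unlabeled ligand (2 mg/kg) and injected iv into ddY mice. Animals were killed at 30 min; blood, cerebrum and cerebellum were gamma-counted and expressed as % dose/g and tissue/blood ratios. Comparison with controls used the Mann–Whitney U-test.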
# [17] = Biodistribution in ddY mouse cerebrum assessed per gram of tissue at 40 MBq, iv after 30 mins by gamma counting in presence of 5-ethyl-7-chloro-4-hydroxy-3-(3-[11C]methylaminophenyl)-2(1H)-quinolone; format: ADME, organism-based; settings: in vivo, 0.5 h, in the assay text read “7.4 MBq” for “40 MBq”; how it was run: as §2
# Cerebellum [18] = test: Biodistribution in ddY mouse cerebellum assessed per gram of tissue at 40 MBq, iv after 30 mins by gamma counting in presence of 5-ethyl-7-chloro-4-hydroxy-3-(3-[11C]methylaminophenyl)-2(1H)-quinolone; format: ADME, organism-based; settings: in vivo, 0.5 h, in the assay text read “7.4 MBq” for “40 MBq”; how it was run: as §2
# [19] = Ratio of drug level in cerebrum to blood of ddY mouse at 40 MBq, iv after 30 mins in presence of 5-ethyl-7-chloro-4-hydroxy-3-(3-[11C]methylaminophenyl)-2(1H)-quinolone; format: ADME, organism-based; settings: in vivo, 0.5 h, in the assay text read “7.4 MBq” for “40 MBq”; how it was run: as §2
# [20] = Ratio of drug level in cerebellum to blood of ddY mouse at 40 MBq, iv after 30 mins in presence of 5-ethyl-7-chloro-4-hydroxy-3-(3-[11C]methylaminophenyl)-2(1H)-quinolone; format: ADME, organism-based; settings: in vivo, 0.5 h, in the assay text read “7.4 MBq” for “40 MBq”; how it was run: as §2
# [21] = target: T1, Glutamate NMDA receptor (Rattus norvegicus) (UniProt P35439+Q00959+Q00960+Q00961+Q62645+Q8VHN2+Q9R1M7); test: Binding affinity to glycine binding site of NMDA receptor in hippocampus of rat brain by autoradiography; format: tissue-based; settings: tested as the 11C-labelled form
# How it was run: (§3)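 Rat brain sagittal sections were preincubated 30 min at 25 °C in 50 mM Tris–HCl (pH 7.4), then incubated 30 min at 25 °C with the [11C]radioligand (1.59–2.13 nM). Sections were rinsed twice for 3 min in cold buffer, dipped in cold water, dried, and exposed to imaging plates for 60 min. Nonspecific binding was taken with the corresponding unlabeled ligand; specific binding is given per region.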
# [22] = target: T1, Glutamate NMDA receptor (Rattus norvegicus); test: Binding affinity to glycine binding site of NMDA receptor in cerebral cortex of rat brain by autoradiography; format: tissue-based; settings: tested as the 11C-labelled form; how it was run: as §3
# [23] = target: T1, Glutamate NMDA receptor (Rattus norvegicus); test: Binding affinity to glycine binding site of NMDA receptor in thalamus of rat brain by autoradiography; format: tissue-based; settings: tested as the 11C-labelled form; how it was run: as §3
# [24] = target: T1, Glutamate NMDA receptor (Rattus norvegicus); test: Binding affinity to glycine binding site of NMDA receptor in striatum of rat brain by autoradiography; format: tissue-based; settings: tested as the 11C-labelled form; how it was run: as §3
# [25] = target: T1, Glutamate NMDA receptor (Rattus norvegicus); test: Binding affinity to glycine binding site of NMDA receptor in cerebellum of rat brain by autoradiography; format: tissue-based; settings: tested as the 11C-labelled form; how it was run: as §3
# [26] = target: T1, Glutamate NMDA receptor (Rattus norvegicus); test: Binding affinity to glycine binding site of NMDA receptor in hippocampus of rat brain by autoradiography in presence of glycine; format: tissue-based; settings: tested as the 11C-labelled form
# How it was run: (§4)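 Hippocampal binding on rat brain slices: 30 min at 25 °C in 50 mM Tris–HCl (pH 7.4) with [11C]radioligand (1.59–2.13 nM), with or without a glycine-site drug (agonists at 1 mM). Slices were rinsed, dried and exposed to imaging plates for 60 min. PSL with drug was divided by PSL without drug to give % total binding, averaged over at least triplicate sections from three animals.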
# [27] = target: T1, Glutamate NMDA receptor (Rattus norvegicus); test: Binding affinity to glycine binding site of NMDA receptor in hippocampus of rat brain by autoradiography in presence of glycine-site agonist D-serine; format: tissue-based; settings: tested as the 11C-labelled form; how it was run: as §4
# [28] = target: T1, Glutamate NMDA receptor (Rattus norvegicus); test: Binding affinity to glycine binding site of NMDA receptor in hippocampus of rat brain by autoradiography in presence of glycine-site antagonist L-703717; format: tissue-based; settings: tested as the 11C-labelled form; how it was run: as §4
# [29] = target: T1, Glutamate NMDA receptor (Rattus norvegicus); test: Binding affinity to glycine binding site of NMDA receptor in hippocampus of rat brain by autoradiography in presence of glycine-site antagonist methoxy-MDL-104653; format: tissue-based; settings: tested as the 11C-labelled form; how it was run: as §4
# [30] = target: T1, Glutamate NMDA receptor (Rattus norvegicus); test: Binding affinity to glycine binding site of NMDA receptor in hippocampus of rat brain by autoradiography in presence of glycine-site antagonist MDL-105519; format: tissue-based; settings: tested as the 11C-labelled form; how it was run: as §4
# Glutamate NMDA receptor [31] = test: Binding affinity to glycine binding site of NMDA receptor in rat brain; format: tissue-based
smiles,measurement,setting,value
COc1ccc(Cc2cccc(-c3c(O)c4ccc(Cl)cc4[nH]c3=O)c2)cc1,Ki,Glutamate NMDA receptor [1],0.00512 µM
same,logD at 0.25 h,[2],3.47
same,fraction unbound at 0.5 h,[3],0.06
CCc1cc(Cl)cc2[nH]c(=O)c(-c3cccc(N[11CH3])c3)c(O)c12,Drug uptake,Blood [4],20.91 %ID
same,Drug uptake,[5],0.47 %ID
same,Drug uptake,Cerebellum [6],0.87 %ID
same,Drug uptake,Blood [7],9.08 %ID/g
same,Drug uptake,[8],0.38 %ID/g
same,Drug uptake,Cerebellum [9],0.53 %ID/g
same,Kp at 1 min,[10],0.022
same,Kp at 1 min,[11],0.042
same,Kp at 0.5 h,[12],0.042
same,Kp at 0.5 h,[13],0.058
same,remaining at 0.5 h,[14],70%
same,remaining at 0.5 h,[15],93%
same,Drug uptake,Blood [16],7.77 %ID
same,Drug uptake,[17],0.34 %ID
same,Drug uptake,Cerebellum [18],0.34 %ID
same,Ratio,[19],0.044
same,Ratio,[20],0.044
same,fraction unbound at 0.5 h,[3],0.29
CNc1ccc(Cc2cccc(-c3c(O)c4ccc(Cl)cc4[nH]c3=O)c2)cc1,Ki,Glutamate NMDA receptor [1],0.0117 µM
same,logD at 0.25 h,[2],3
same,Activity,[21],70%
same,Activity,[22],Active
same,Activity,[23],Active
same,Activity,[24],Active
same,Activity,[25],30%
same,Activity,[26],46%
same,Activity,[27],46%
same,Activity,[28],58%
same,Activity,[29],58%
same,Activity,[30],58%
COc1cccc(-c2c(O)nc3cc(Cl)ccc3c2O)c1,Ki,Glutamate NMDA receptor [31],0.167 µM
CN(C)c1ccc(Cc2cccc(-c3c(O)c4ccc(Cl)cc4[nH]c3=O)c2)cc1,Ki,Glutamate NMDA receptor [1],0.0222 µM
COc1cccc(-c2c(O)c3c(N)cc(Cl)cc3[nH]c2=O)c1,Ki,Glutamate NMDA receptor [1],0.119 µM
COc1cccc(-c2c(O)c3c(I)cc(Cl)cc3[nH]c2=O)c1,Ki,Glutamate NMDA receptor [31],0.0103 µM
COc1ccc(Nc2cccc(-c3c(O)c4ccc(Cl)cc4[nH]c3=O)c2)cc1,Ki,Glutamate NMDA receptor [1],0.0236 µM
